Measurements as given in ChEMBL document CHEMBL1221375, “Structure-activity relationship study of glaziovianin A against cell cycle progression and spindle formation of HeLa S3 cells” (Bioorg Med Chem Lett, 2010).
The source made the active and inactive calls. The calls are words filed in the database; no cut-off is given here.

Experiments:
[1] = Cytotoxicity against human HeLaS3 cells after 48 hrs by […] assay; format: functional, cell-based; details: HeLa S3, 48 h
In short: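 HeLa S₃ cells seeded at 3 × 10³ cells/well and incubated overnight, then exposed to a range of compound concentrations for 48 h. WST-8 reagent added for 2 h and absorbance read at 450 nm. Viability (% control) = (sample absorbance − blank) / (0 µM well absorbance) × 100.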

[2] = Cytotoxicity against human HeLaS3 cells after 48 hrs by […] assay relative to glaziovianin A; format: functional, HeLa S3
[3] = Cell cycle arrest in human HeLaS3 cells assessed as accumulation at M phase at 1 uM after 18 hrs by flow cytometry; format: functional, cell-based; details: HeLa S3
In short: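 HeLa S3 cells exposed 18 h to 1 μM compound, DMSO as vehicle control. Cells then fixed in cold (−20 °C) 70% EtOH (v/v), stained with propidium iodide. DNA content distribution obtained from total fluorescence intensities by quantitative flow cytometry.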

[4] = Cell cycle arrest in human HeLaS3 cells assessed as abnormal spindle structures with unaligned chromosomes at 1 uM after 18 hrs; format: functional, cell-based; details: HeLa S3
In short: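 HeLa S₃ cells given 1 µM compound or DMSO for 18 h. Microtubules immunostained with anti-α-tubulin antibody (DM1A) and chromosomes stained with Hoechst 33258. Spindle structures and chromosome alignment assessed by fluorescence microscopy.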

| SMILES | IC50 [1] | Ratio [2] | Activity [3] | Activity [4] |
| --- | --- | --- | --- | --- |
| COc1cc2occ(-c3ccc4c(c3)OCO4)c(=O)c2cc1OC | 56.2 µM | 0.01 | – | – |
| COc1cc2c(=O)c(-c3cc(OC)c4c(c3OC)OCO4)coc2cc1O | > 100 µM | – | – | – |
| COc1cc2occ(-c3cc(OC)c4c(c3OC)OC(C)(C)O4)c(=O)c2cc1OC | > 100 µM | – | – | – |
| COc1cc2c(=O)c(-c3cc(OC)c4c(c3OC)OCO4)coc2cc1OC1CCCCO1 (stereo not drawn) | > 100 µM | – | – | – |
| COc1cc2c(=O)c(-c3cc(OC)c4c(c3OC)OCO4)coc2cc1OCc1ccccc1 | 0.75 µM | 0.79 | – | – |
| COc1cc2occ(-c3cc(OC)c4c(c3OC)OCO4)c(=O)c2cc1OC [GLAZIOVIANIN A] | 0.59 µM | – | Active | – |
| COc1cc2occ(-c3cc(OC)c(OC)c(OC)c3OC)c(=O)c2cc1OC | 22 µM | 0.027 | – | – |
| COc1cc(-c2coc3cc(OC)c(OC)c(OC)c3c2=O)c(OC)c2c1OCO2 | > 100 µM | – | – | – |
| C#CCOc1cc2occ(-c3cc(OC)c4c(c3OC)OCO4)c(=O)c2cc1OC | 0.74 µM | 0.8 | – | – |
| C=CCOc1cc2occ(-c3cc(OC)c4c(c3OC)OCO4)c(=O)c2cc1OC | 0.19 µM | 3.1 | Active | Active |
